Ratio data for one compound are collected here from ChEMBL document CHEMBL1938297, “Synthesis, radiofluorination and pharmacological evaluation of a fluoromethyl spirocyclic PET tracer for central σ1 receptors and comparison with fluoroalkyl homologs” (Bioorg Med Chem, 2012).

This series can be described thus: Ratio of biodistribution in anterior olfactory bulb to facial nucleus in brain saggital section of CD1 mouse at 24 MBq, iv after 45 mins. As to conditions: in vivo, 0.75 h. Type of series: ADME, organism-based. In outline: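 Female CD-1 mouse given 24 MBq radiotracer i.v. and killed at 45 min. The brain hemispheres were frozen in isopentane (−35 °C), cut into 12 µm sagittal cryosections and exposed to 18F-sensitive phosphor screens. Regional uptake was expressed as a target-to-nontarget ratio, with the anterior olfactory bulb as the nontarget reference.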

SMILES strings stand for the structures.

On to `[18F]CC1OC2(CCN(Cc3ccccc3)CC2)c2ccccc21` (stereo unspecified), for which the Ratio was found to be 1.34.
